MrgX1 antag: antagonists of human MrgX1 receptor, primary screen, HEK293 cells, Fluo-4 calcium flux. BAM8-22 antagonism; stronger effect = lower value. B-score at 10 µM. 1.3% of 310,000 active. AID 588676, 2011;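 active = calcium-response B-score plate-corrected more than 3 library SD below zero, starting fluorescence within 5 deviations, no agonist response on first addition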;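 also: peak minus trough fluorescence over baseline after final BAM8-22 challenge near maximal dose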
Target sequence (Q96LB2 whole entry, looked up): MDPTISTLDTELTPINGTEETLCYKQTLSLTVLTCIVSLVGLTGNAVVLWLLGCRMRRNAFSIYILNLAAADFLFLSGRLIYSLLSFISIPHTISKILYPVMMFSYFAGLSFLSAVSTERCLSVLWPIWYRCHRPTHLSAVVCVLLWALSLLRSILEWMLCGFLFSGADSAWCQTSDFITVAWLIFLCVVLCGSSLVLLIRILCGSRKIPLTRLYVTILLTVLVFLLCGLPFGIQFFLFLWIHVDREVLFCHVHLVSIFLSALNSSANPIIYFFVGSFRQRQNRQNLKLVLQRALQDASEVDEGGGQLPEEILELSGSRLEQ
MrgX1 ag: agonists of human MrgX1 receptor, primary screen, HEK293 cells, Fluo-4 calcium flux; Mas-related G-protein coupled receptor member X1 (Homo sapiens), Q96LB2; Fluo-4 calcium fluorescence, agonist mode; stronger effect = higher value; B-score at 10 µM; 0.44% of 310,000 active;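 active = calcium response B-score plate-corrected fluorescence ratio at least 3 library SD, with starting fluorescence B-score inside 5 SD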
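Material: MrgX1-expressing HEK293 cells / Dosing: compound as first of three additions / Incubation: overnight seeding, then 1 h dark dye loading / Signal: Fluo-4 NW calcium fluorescence / Evaluation: B-scored fluorescence response ratio / Benchmarks: positive and negative control wells on each plate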
RGS4 act: RGS4 potentiators or activators, primary screen, cell-based, HEK293 M3R inducible RGS4, calcium flux; carbachol calcium flux Fluo4; stronger effect = lower value; B-score at 10 µM; 0.92% of 310,000 active; AID 463111, 2010;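 active = B-score of the integrated calcium signal more than 4 SD below the library mean, with starting fluorescence not abnormally high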;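 also: negative B-score means reduced calcium response which marks RGS4 activation or potentiation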
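Detection: kinetic calcium fluorescence imaging with Fluo4-AM dye, 2 µM / Material: HEK293 cells with stable M3R and inducible RGS4 / Schedule: recording 10 s baseline at 1 Hz, 100 s post-agonist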
MrgX1 PAM: positive allosteric modulators of MrgX1, primary screen, HEK293 cells, Fluo-4 calcium flux; Mas-related G-protein coupled receptor member X1 (Homo sapiens), Q96LB2; FDSS; stronger effect = higher value; B-score at 10 µM; 0.63% of 310,000 active; AID 588675, 2011;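 active = plate-corrected calcium response at least 3 library SD above typical, normal starting fluorescence, not activating the receptor alone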;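 also: compound read alongside a low EC10 to EC30 dose of BAM8-22 agonist; peak minus trough fluorescence over baseline measured at the second addition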
RGS4 block: RGS4 inhibitors, primary screen, cell-based, HEK293 M3R inducible RGS4, calcium flux; Fluo-4 calcium flux; stronger effect = higher value; triggered by carbachol at its EC20; B-score at 10 µM; 0.45% of 310,000 active; AID 463165, 2010; Regulator of G-protein signaling 4 (Homo sapiens), P49798;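 active = B-score, a plate-corrected calcium signal, over three deviations above library mean, with baseline fluorescence within five deviations of library mean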;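 also: RGS4 expression induced by doxycycline in cells with stable M3 receptor; B-score is computed from the integrated fluorescence ratio over baseline after carbachol; higher B-score means a larger calcium signal and so more RGS4 inhibition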
Target sequence (P49798 whole entry, looked up): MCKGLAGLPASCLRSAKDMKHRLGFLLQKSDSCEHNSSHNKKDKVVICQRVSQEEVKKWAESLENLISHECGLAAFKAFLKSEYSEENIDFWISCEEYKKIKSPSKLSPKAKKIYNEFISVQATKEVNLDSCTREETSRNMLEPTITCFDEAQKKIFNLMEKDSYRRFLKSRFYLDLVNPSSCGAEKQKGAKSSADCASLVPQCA
MrgX1 PAM conf: MrgX1 positive allosteric modulators, duplicate retest, confirmation, HEK293 cells, Fluo-4 calcium flux; 13% of 1,200 active; activation (ratio percentage), % at 10 µM; shares compounds with MrgX1 PAM; Fluo-4 calcium fluorescence, FDSS;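 active = ratio at least 3 SD above the weak peptide control, stable starting fluorescence, no direct agonism earlier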;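 also: compound followed by low BAM8-22 agonist challenge near EC20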
HEK293 Ca flux: nonspecific calcium signal in parental HEK293, confirmation, counter-screen for MrgX1 antagonist project, parental HEK293 cells, Fluo-4 calcium flux. Fluo-4 calcium fluorescence, FDSS. 2% of 4,000 active. shares compounds with MrgX1 antag. fluorescence ratio F(max-min)/F0 at 10 µM;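 active = duplicate-averaged calcium fluorescence ratio at least three times the standard deviation of buffer wells, a nonspecific response in parental cells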
HEK293 Ca counter: calcium response in parental HEK293 cells, primary screen, counter-screen for MrgX1 allosteric activator project, cell-based, Fluo-4 calcium flux, duplicate | Fluo-4 fluorescence ratio; stronger effect = higher value | 0.4% of 4,000 active | shares compounds with MrgX1 antag | fluorescence ratio F(max-min)/F0 at 10 µM | AID 624114, 2012;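 active = calcium fluorescence ratio, averaged over duplicates, at least 3 SD of the buffer-well ratio, meaning a nonspecific response in receptor-free cells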;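 also: untransfected parental HEK293 lacking MrgX1 used as counterscreen for MrgX1 allosteric activators; fluorescence change taken during the second addition on a kinetic imager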
HEK293 Ca cntr2: calcium response in parental HEK293 cells, primary screen, counter-screen for MrgX1 agonist project, cell-based, Fluo-4 calcium flux, duplicate, agonist mode; shares compounds with MrgX1 antag; Fluo-4 calcium fluorescence (FDSS); stronger effect = higher value; fluorescence ratio F(max-min)/F0 at 10 µM; 8.7% of 4,000 active; AID 624115, 2012;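 active = calcium fluorescence ratio at least three times the spread of buffer wells, meaning a non-specific response in parental cells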
Of the large screens only hits and unclear results are named; the others gave an inactive call (follow-up assays come after a bar, where shown). Only some compounds are listed: those with a hit (about 3.5% of all), similar ones and a draw of the others.

COc1ccc(CCNc2oc(Cc3cccc4ccccc34)nc2C#N)cc1OC	none
CC(C)(C)c1nnc(NS(=O)(=O)c2cc(Cl)ccc2Cl)s1	MrgX1 PAM 12 | MrgX1 PAM conf inactive | HEK293 Ca flux inactive | HEK293 Ca counter inactive | HEK293 Ca cntr2 inactive
COc1cccc(N2CCN(c3ccc4nnc(CCC(=O)Nc5ccc(OC)c(OC)c5)n4n3)CC2)c1	none
COc1ccc(N2C(=O)CC2(C#N)c2ccc(OCc3ccccc3)cc2)cc1 (configuration not stated)	none
COc1ccc(N=C2SCC(=O)N2Cc2ccccc2)cc1	MrgX1 PAM 10.7 | MrgX1 PAM conf inactive | HEK293 Ca flux inactive | HEK293 Ca counter inactive | HEK293 Ca cntr2 inactive
NC(=O)/C(=C/c1ccco1)C(N)=S	none
CN1CCN(CCC2Oc3cc([N+](=O)[O-])ccc3NC2=O)CC1 (configuration not stated)	none
COC(=O)c1ccccc1NC(=O)c1ccccc1N(C)S(C)(=O)=O	MrgX1 PAM 10 | MrgX1 PAM conf inactive | HEK293 Ca flux inactive | HEK293 Ca counter inactive | HEK293 Ca cntr2 inactive
O=S(=O)(NC(=S)NC1CCCCC1)c1ccc(Cl)cc1	MrgX1 PAM 17.1 | MrgX1 PAM conf 23.3% | HEK293 Ca flux inactive | HEK293 Ca counter inactive | HEK293 Ca cntr2 inactive
Cc1cc(C)c(S(=O)(=O)NC2CC(C)(C)NC(C)(C)C2)cc1Br	none
Nc1ccccc1-n1cccc1	none
Cc1nnc2ccc(-c3ccc(NS(=O)(=O)c4ccc(F)cc4F)cc3)nn12	MrgX1 PAM 9.66 | MrgX1 PAM conf inactive | HEK293 Ca flux inactive | HEK293 Ca counter inactive | HEK293 Ca cntr2 inactive
CC(C)c1ccc(/C=N/NC(=O)c2cccc(Cl)c2)cc1	none
CCc1nn2c(N)c(/C=C3\C=Nc4ccccc43)c(=O)nc2s1	MrgX1 PAM 6.85 | MrgX1 PAM conf 11.7% | HEK293 Ca flux inactive | HEK293 Ca counter inactive | HEK293 Ca cntr2 inactive
CCCCCNc1nc(-c2ccccc2)nc(-n2ccnc2)n1	MrgX1 PAM 7.51 | MrgX1 PAM conf inactive | HEK293 Ca flux inactive | HEK293 Ca counter inactive | HEK293 Ca cntr2 inactive
O=C1C2C3C=CC(C3)C2C(=O)N1Nc1c(Cl)cc(Cl)cc1Cl (configuration not stated)	none
CCOc1ccc(C(=O)NCC2CCCN2S(=O)(=O)c2cccs2)cc1 (configuration not stated)	none
O=C(COc1ccc(Cl)cc1Cl)N/N=C/c1cccnc1	none
COc1ccc2c(c1)cc(C)c1nnc(SCC(=O)N(C)c3nc(-c4ccccc4)cs3)n12	MrgX1 PAM 20 | MrgX1 PAM conf inactive | HEK293 Ca flux inactive | HEK293 Ca counter inactive | HEK293 Ca cntr2 inactive
COc1ccccc1C(=O)OCC(=O)Nc1ccccc1OC(F)F	MrgX1 PAM 7.4 | MrgX1 PAM conf inactive | HEK293 Ca flux inactive | HEK293 Ca counter inactive | HEK293 Ca cntr2 inactive
CCOC(=O)c1ccccc1NC(=O)c1ccccc1N(C)S(C)(=O)=O	MrgX1 PAM 7.2 | MrgX1 PAM conf 9.4% | HEK293 Ca flux inactive | HEK293 Ca counter inactive | HEK293 Ca cntr2 inactive
